Laboratory results published in ChEMBL document CHEMBL1124804, “Substituted vitamin K epoxide analogues. New competitive inhibitors and substrates of vitamin K1 epoxide reductase” (J Med Chem, 1990).

Legend:
[1] = substrate: CC(C)CCCC(C)CCCC(C)CCCC(C)/C=C/C12OC1(C)C(=O)c1ccccc1C2=O; assay: (§1) Vmax value at Vitamin K epoxide reductase
Outline: (§2)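 Analogues served as alternative substrates in place of vitamin K1 epoxide for beef liver microsomal reductase (0.02% Emulgen 911, DTT), at 10–100 μM (12 levels). Km and Vmax came from rates of quinone product formation, not from substrate consumption. They were reported only where the quinone product was stable to DTT.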

[2] = substrate: C/C(=C\C(O)C12OC1(C)C(=O)c1ccccc1C2=O)CCCC(C)CCCC(C)CCCC(C)C; assay: as §1; outline: as §2
[3] = substrate: C/C(=C\CC12OC1(CF)C(=O)c1ccccc1C2=O)CCCC(C)CCCC(C)CCCC(C)C; assay: as §1; outline: as §2
[4] = substrate: CC(C)CCCC(C)CCCC(C)CCCC(C)CCC12OC1(C)C(=O)c1ccccc1C2=O; assay: as §1; outline: as §2
[5] = substrate: CC(C)CCCC(C)CCCC(C)CCCC(C)CC(O)C12OC1(C)C(=O)c1ccccc1C2=O; assay: as §1; outline: as §2
[6] = substrate: C/C(=C\CC12OC1(C)C(=O)c1ccccc1C2=O)CCCC(C)CCCC(C)CCCC(C)C; assay: as §1; outline: as §2
[7] = substrate: C/C(=C\CC12OC1(CO)C(=O)c1ccccc1C2=O)CCCC(C)CCCC(C)CCCC(C)C; assay: as §1; outline: as §2
[8] = substrate: CC(C)CCCC(C)CCCC(C)CCCC(C)/C=C/C12OC1(C)C(=O)c1ccccc1C2=O; assay: (§3) Km value at Vitamin K epoxide reductase; outline: as §2
[9] = substrate: C/C(=C\C(O)C12OC1(C)C(=O)c1ccccc1C2=O)CCCC(C)CCCC(C)CCCC(C)C; assay: as §3; outline: as §2
[10] = substrate: C/C(=C\CC12OC1(CF)C(=O)c1ccccc1C2=O)CCCC(C)CCCC(C)CCCC(C)C; assay: as §3; outline: as §2
[11] = substrate: CC(C)CCCC(C)CCCC(C)CCCC(C)CCC12OC1(C)C(=O)c1ccccc1C2=O; assay: as §3; outline: as §2
[12] = substrate: CC(C)CCCC(C)CCCC(C)CCCC(C)CC(O)C12OC1(C)C(=O)c1ccccc1C2=O; assay: as §3; outline: as §2
[13] = substrate: C/C(=C\CC12OC1(C)C(=O)c1ccccc1C2=O)CCCC(C)CCCC(C)CCCC(C)C; assay: as §3; outline: as §2
[14] = substrate: C/C(=C\CC12OC1(CO)C(=O)c1ccccc1C2=O)CCCC(C)CCCC(C)CCCC(C)C; assay: as §3; outline: as §2

B1: Vitamin K epoxide reductase complex subunit 1 (Bos taurus), Q6B4J2 (protein)
chain: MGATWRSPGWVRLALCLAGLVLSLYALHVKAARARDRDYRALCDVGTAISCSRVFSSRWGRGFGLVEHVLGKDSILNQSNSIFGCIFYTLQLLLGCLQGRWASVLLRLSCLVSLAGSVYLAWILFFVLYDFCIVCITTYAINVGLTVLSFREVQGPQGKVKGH
- Vmax [1]: 2 pmol/s/mg
- Vmax [2]: 2.4 pmol/s/mg
- Vmax [3]: 4 pmol/s/mg
- Vmax [4]: 2.1 pmol/s/mg
- Vmax [5]: 1.6 pmol/s/mg
- Vmax [6]: 2.9 pmol/s/mg
- Vmax [7]: 3.4 pmol/s/mg
- Km [8]: 68 µM
- Km [9]: 25 µM
- Km [10]: 20 µM
- Km [11]: 30 µM
- Km [12]: 34 µM
- Km [13]: 18 µM
- Km [14]: 10 µM
